Source: ChEMBL document CHEMBL5034049, “Flavonol-Based Carbon Monoxide Delivery Molecule with Endoplasmic Reticulum, Mitochondria, And Lysosome Localization” (ACS Med Chem Lett, 2022)
Calls of active or inactive are those of the source. No cut-off for these calls is given here.

Tests used:
[1] = Drug uptake in human HFL1 cells at 1 uM after 4 hrs by Hoechst 33258 staining based fluorescence microscopic analysis; type: ADME, cell-based; conditions: hfl1, 4 h
A549 [2] = assay: Cytotoxicity against human A549 cells assessed as reduction in cell viability incubated for 24 hrs under dark condition by MTT assay; type: cell-based; conditions: A549, 24 h
RAW264.7 [3] = assay: Cytotoxicity against mouse RAW264.7 cells assessed as reduction in cell viability incubated for 24 hrs under dark condition by MTT assay; type: cell-based; conditions: RAW264.7, 24 h
A549 [4] = assay: Cytotoxicity against human A549 cells assessed as reduction in cell viability up to 100 uM incubated for 24 hrs under dark condition by MTT assay; type: cell-based; conditions: a549, 24 h
HFL1 [5] = assay: Cytotoxicity against human HFL1 cells assessed as reduction in cell viability up to 100 uM incubated for 24 hrs under dark condition by MTT assay; type: cell-based; conditions: hfl1, 24 h
[6] = Drug uptake in mouse RAW264.7 cells at 5 uM after 4 hrs by Hoechst 33258 staining based fluorescence microscopic analysis; type: ADME, cell-based; conditions: raw264.7, 4 h
[7] = Drug uptake in endoplasmic reticulum of human A549 cells at 25 uM measured after 1 hr by ER-Tracker Red based confocal microscopic analysis; type: ADME; conditions: a549, 1 h
In short: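 A549 cells treated 1 h at 25 μM (vehicle 0.4% DMSO), then counterstained with Hoechst 33342 and ER-Tracker Red. Imaged by confocal microscopy. Overlap given as Pearson's colocalization coefficient, mean ± SEM over 27 cells examined individually across three separate experiments. Line intensity profiles of regions of interest taken over 20 μm.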

[8] = Drug uptake in mitochondria of human A549 cells at 25 uM measured after 1 hr by MitoTracker Deep Red based confocal microscopic analysis; type: ADME; conditions: a549, 1 h
[9] = Drug uptake in lysosome of human A549 cells at 25 uM measured after 1 hr by LysoTracker Red based confocal microscopic analysis; type: ADME, subcellular; conditions: a549, 1 h
RAW264.7 [10] = assay: Antiinflammatory activity against LPS-stimulated mouse RAW264.7 cells assessed as inhibition of TNF-alpha production at 40 nM incubated for 10 hrs under dark conditions followed by LPS stimulation for 1 hr by ELISA; type: functional, cell-based; conditions: time 11.0 hrs
In short: (§1)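 TNF-α suppression in RAW 264.7 macrophages challenged with LPS. Dark and illuminated treatments run as independent experiments. Mean ± SEM from three independent experiments, compared with the LPS positive control and with the matching non-illuminated treatment.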

A549 [11] = assay: Cytotoxicity against human A549 cells assessed as inhibition of cell viability preincubated under visible light-induced CO release condition for 1 hr followed by incubation with drug for 23 hrs by MTT assay; type: functional, cell-based
[12] = Drug uptake in human A549 cells assessed as clustering of emission at 1 uM after 1 hr by confocal microscopy; type: ADME, cell-based; conditions: a549, 1 h
In short: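 A549 cells exposed 1 h at 1 μM with a media control. Hoechst nuclear counterstain. Confocal imaging at 63×, compound emission read in the green channel.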

RAW264.7 [13] = assay: Antiinflammatory activity against LPS-stimulated mouse RAW264.7 cells assessed as inhibition of TNF-alpha production incubated for 4 hrs followed by illumination with blue LED array for 1 hr and later incubated for 6 hrs under dark conditions followed by LPS stimulation for 1 hr by ELISA; type: functional, cell-based; conditions: time 12.0 hrs; in short: as §1
[14] = Drug uptake in human A549 cells at 1 uM after 4 hrs by Hoechst 33342 staining based fluorescence microscopic analysis; conditions: a549, 4 h
RAW264.7 [15] = assay: Cytotoxicity against mouse RAW264.7 cells assessed as reduction in cell viability up to 100 uM incubated for 24 hrs under dark condition by MTT assay; type: cell-based; conditions: raw264.7, 24 h
HFL1 [16] = assay: Cytotoxicity against human HFL1 cells assessed as reduction in cell viability incubated for 24 hrs under dark condition by MTT assay; type: cell-based; conditions: HFL1, 24 h

Compound: CCN(CC)c1ccc(-c2oc3cc4ccccc4cc3c(=O)c2O)cc1
- Drug uptake [1]: Active
- IC50 (A549 [2]): > 100 µM
- IC50 (RAW264.7 [3]): 67.2 µM
- Activity (A549 [4]): Non-Toxic
- Activity (HFL1 [5]): Non-Toxic
- Drug uptake [6]: Active
- Drug uptake [7]: Active
- Drug uptake [8]: Active
- Drug uptake [9]: Active
- Activity (RAW264.7 [10]): Active
- IC50 (A549 [11]): 10.7 µM
- Drug uptake [12]: Active
- Activity (RAW264.7 [13]): Active
- Drug uptake [14]: Active

Compound: CCN(CC)c1ccc(C(=O)Oc2cc3ccccc3cc2C(=O)O)cc1
- Activity (A549 [4]): Non-Toxic
- Activity (HFL1 [5]): Non-Toxic
- Activity (RAW264.7 [15]): Non-Toxic

Compound: O=c1c(O)c(-c2ccccc2)oc2cc3ccccc3cc12
- IC50 (A549 [2]): 80.2 µM
- IC50 (HFL1 [16]): 65.1 µM
- IC50 (RAW264.7 [3]): 47.7 µM
- IC50 (A549 [11]): 76.1 µM
- Activity (RAW264.7 [13]): Active

Compound: O=C(Oc1cc2ccccc2cc1C(=O)O)c1ccccc1
- Activity (A549 [4]): Non-Toxic
- Activity (HFL1 [5]): Non-Toxic
- Activity (RAW264.7 [15]): Non-Toxic

Compound: O=C(NCC[P+](c1ccccc1)(c1ccccc1)c1ccccc1)c1ccc(-c2oc3cc4ccccc4cc3c(=O)c2O)cc1
- IC50 (A549 [2]): 14.1 µM
- IC50 (A549 [11]): 4.6 µM
